Reference: ChEMBL document CHEMBL3997769, “Discovery and preclinical evaluation of 7-benzyl-N-(substituted)-pyrrolo[3,2-d]pyrimidin-4-amines as single agents with microtubule targeting effects along with triple-acting angiokinase inhibition as antitumor agents” (Bioorg Med Chem, 2017)

Columns and labels:
[1] = system: CCRF-CEM; experiment: Growth inhibition of human CCRF-CEM cells incubated for 48 hrs by sulforhodamine B assay; type: functional
[2] = species on record: Bos taurus; experiment: Displacement of [3H]colchicine from bovine brain tubulin at 5 uM measured after 10 mins by liquid scintillation counting method relative to control
[3] = system: HeLa; experiment: Growth inhibition of human HeLa cells measured after 96 hrs by sulforhodamine B assay; type: functional, cell-based
Summary of the method: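 Exposed 96 h to varying compound concentrations in 0.5% DMSO. Cell protein measured by sulforhodamine B; IC50 = concentration halving the increase in cell protein versus untreated cultures.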

[4] = system: HL-60(TB); experiment: Growth inhibition of human HL-60(TB) cells incubated for 48 hrs by sulforhodamine B assay; type: functional; details: HL-60, 48 h
[5] = system: K562; experiment: Growth inhibition of human K562 cells incubated for 48 hrs by sulforhodamine B assay; type: functional; details: K562, 48 h
[6] = system: MOLT-4; experiment: Growth inhibition of human MOLT4 cells incubated for 48 hrs by sulforhodamine B assay; type: functional; details: MOLT-4, 48 h
[7] = system: RPMI-8226; experiment: Growth inhibition of human RPMI8226 cells incubated for 48 hrs by sulforhodamine B assay; type: functional; details: RPMI-8226, 48 h
[8] = system: SR; experiment: Growth inhibition of human SR cells incubated for 48 hrs by sulforhodamine B assay; type: functional
[9] = system: A549; experiment: Growth inhibition of human A549/ATCC cells incubated for 48 hrs by sulforhodamine B assay; type: functional; details: A549, 48 h
[10] = system: EKVX; experiment: Growth inhibition of human EKVX cells incubated for 48 hrs by sulforhodamine B assay; type: functional
[11] = system: HOP-62; experiment: Growth inhibition of human HOP62 cells incubated for 48 hrs by sulforhodamine B assay; type: functional; details: HOP-62, 48 h
[12] = system: HOP-92; experiment: Growth inhibition of human HOP92 cells incubated for 48 hrs by sulforhodamine B assay; type: functional; details: HOP-92, 48 h
[13] = system: NCI-H226; experiment: Growth inhibition of human NCI-H226 cells incubated for 48 hrs by sulforhodamine B assay; type: functional; details: NCI-H226, 48 h
[14] = system: NCI-H23; experiment: Growth inhibition of human NCI-H23 cells incubated for 48 hrs by sulforhodamine B assay; type: functional; details: NCI-H23, 48 h
[15] = system: NCI-H322M; experiment: Growth inhibition of human NCI-H322M cells incubated for 48 hrs by sulforhodamine B assay; type: functional
[16] = system: NCI-H460; experiment: Growth inhibition of human NCI-H460 cells incubated for 48 hrs by sulforhodamine B assay; type: functional; details: NCI-H460, 48 h
[17] = system: NCI-H522; experiment: Growth inhibition of human NCI-H522 cells incubated for 48 hrs by sulforhodamine B assay; type: functional; details: NCI-H522, 48 h
[18] = system: COLO 205; experiment: Growth inhibition of human COLO205 cells incubated for 48 hrs by sulforhodamine B assay; type: functional; details: COLO 205, 48 h
[19] = system: HCC 2998; experiment: Growth inhibition of human HCC2998 cells incubated for 48 hrs by sulforhodamine B assay; type: functional; details: HCC 2998, 48 h
[20] = system: HCT-116; experiment: Growth inhibition of human HCT116 cells incubated for 48 hrs by sulforhodamine B assay; type: functional; details: HCT-116, 48 h
[21] = system: HCT-15; experiment: Growth inhibition of human HCT15 cells incubated for 48 hrs by sulforhodamine B assay; type: functional; details: HCT-15, 48 h
[22] = system: KM12; experiment: Growth inhibition of human KM12 cells incubated for 48 hrs by sulforhodamine B assay; type: functional; details: KM12, 48 h
[23] = system: SW-620; experiment: Growth inhibition of human SW620 cells incubated for 48 hrs by sulforhodamine B assay; type: functional; details: SW-620, 48 h
[24] = system: SF-268; experiment: Growth inhibition of human SF268 cells incubated for 48 hrs by sulforhodamine B assay; type: functional; details: SF-268, 48 h
[25] = system: SF-295; experiment: Growth inhibition of human SF295 cells incubated for 48 hrs by sulforhodamine B assay; type: functional; details: SF-295, 48 h
[26] = system: SF-539; experiment: Growth inhibition of human SF539 cells incubated for 48 hrs by sulforhodamine B assay; type: functional; details: SF-539, 48 h
[27] = system: SNB-19; experiment: Growth inhibition of human SNB19 cells incubated for 48 hrs by sulforhodamine B assay; type: functional; details: SNB-19, 48 h
[28] = system: SNB-75; experiment: Growth inhibition of human SNB75 cells incubated for 48 hrs by sulforhodamine B assay; type: functional; details: SNB-75, 48 h
[29] = system: U-251; experiment: Growth inhibition of human U251 cells incubated for 48 hrs by sulforhodamine B assay; type: functional; details: U-251, 48 h
[30] = system: LOX IMVI; experiment: Growth inhibition of human LOXIMVI cells incubated for 48 hrs by sulforhodamine B assay; type: functional
[31] = system: Malme-3M; experiment: Growth inhibition of human MALME-3M cells incubated for 48 hrs by sulforhodamine B assay; type: functional
[32] = system: M14; experiment: Growth inhibition of human M14 cells incubated for 48 hrs by sulforhodamine B assay; type: functional; details: M14, 48 h
[33] = system: MDA-MB-435; experiment: Growth inhibition of human MDA-MB-435 cells incubated for 48 hrs by sulforhodamine B assay; type: functional; details: MDA-MB-435, 48 h
[34] = system: SK-MEL-28; experiment: Growth inhibition of human SK-MEL-28 cells incubated for 48 hrs by sulforhodamine B assay; type: functional; details: SK-MEL-28, 48 h
[35] = system: SK-MEL-5; experiment: Growth inhibition of human SK-MEL-5 cells incubated for 48 hrs by sulforhodamine B assay; type: functional; details: SK-MEL-5, 48 h
[36] = system: UACC-257; experiment: Growth inhibition of human UACC257 cells incubated for 48 hrs by sulforhodamine B assay; type: functional; details: UACC-257, 48 h
[37] = system: UACC-62; experiment: Growth inhibition of human UACC62 cells incubated for 48 hrs by sulforhodamine B assay; type: functional; details: UACC-62, 48 h
[38] = system: IGROV-1; experiment: Growth inhibition of human IGROV1 cells incubated for 48 hrs by sulforhodamine B assay; type: functional; details: IGROV-1, 48 h
[39] = system: OVCAR-3; experiment: Growth inhibition of human OVCAR3 cells incubated for 48 hrs by sulforhodamine B assay; type: functional; details: OVCAR-3, 48 h
[40] = system: OVCAR-4; experiment: Growth inhibition of human OVCAR4 cells incubated for 48 hrs by sulforhodamine B assay; type: functional; details: OVCAR-4, 48 h
[41] = system: OVCAR-5; experiment: Growth inhibition of human OVCAR5 cells incubated for 48 hrs by sulforhodamine B assay; type: functional; details: OVCAR-5, 48 h
[42] = system: OVCAR-8; experiment: Growth inhibition of human OVCAR8 cells incubated for 48 hrs by sulforhodamine B assay; type: functional; details: OVCAR-8, 48 h
[43] = system: NCI/ADR-RES; experiment: Growth inhibition of human NCI/ADR-RES cells incubated for 48 hrs by sulforhodamine B assay; type: functional
[44] = system: SK-OV-3; experiment: Growth inhibition of human SKOV3 cells incubated for 48 hrs by sulforhodamine B assay; type: functional; details: SK-OV-3, 48 h
[45] = system: 786-0; experiment: Growth inhibition of human 786-0 cells incubated for 48 hrs by sulforhodamine B assay; type: functional; details: 786-0, 48 h
[46] = system: A498; experiment: Growth inhibition of human A498 cells incubated for 48 hrs by sulforhodamine B assay; type: functional; details: A498, 48 h
[47] = system: ACHN; experiment: Growth inhibition of human ACHN cells incubated for 48 hrs by sulforhodamine B assay; type: functional
[48] = system: CAKI-1; experiment: Growth inhibition of human Caki1 cells incubated for 48 hrs by sulforhodamine B assay; type: functional; details: CAKI-1, 48 h
[49] = system: RXF 393; experiment: Growth inhibition of human RXF393 cells incubated for 48 hrs by sulforhodamine B assay; type: functional; details: RXF 393, 48 h
[50] = system: SN12C; experiment: Growth inhibition of human SN12C cells incubated for 48 hrs by sulforhodamine B assay; type: functional
[51] = system: TK-10; experiment: Growth inhibition of human TK10 cells incubated for 48 hrs by sulforhodamine B assay; type: functional; details: TK-10, 48 h
[52] = system: UO-31; experiment: Growth inhibition of human UO31 cells incubated for 48 hrs by sulforhodamine B assay; type: functional; details: UO-31, 48 h
[53] = system: DU-145; experiment: Growth inhibition of human DU145 cells incubated for 48 hrs by sulforhodamine B assay; type: functional; details: DU-145, 48 h
[54] = system: MCF7; experiment: Growth inhibition of human MCF7 cells incubated for 48 hrs by sulforhodamine B assay; type: functional; details: MCF7, 48 h
[55] = system: MDA-MB-231; experiment: Growth inhibition of human MDA-MB-231 cells incubated for 48 hrs by sulforhodamine B assay; type: functional; details: MDA-MB-231, 48 h
[56] = system: Hs-578T; experiment: Growth inhibition of human Hs578T cells incubated for 48 hrs by sulforhodamine B assay; type: functional
[57] = system: BT-549; experiment: Growth inhibition of human BT549 cells incubated for 48 hrs by sulforhodamine B assay; type: functional; details: BT-549, 48 h
[58] = system: T47D; experiment: Growth inhibition of human T47D cells incubated for 48 hrs by sulforhodamine B assay; type: functional
[59] = system: MDA-MB-468; experiment: Growth inhibition of human MDA-MB-468 cells incubated for 48 hrs by sulforhodamine B assay; type: functional; details: MDA-MB-468, 48 h
[60] = Inhibition of bovine brain tubulin assembly preincubated for 15 mins followed by GTP addition measured for 20 mins by spectrophotometric method; parameters: species or system Bos taurus
[61] = system: A-431; experiment: Cytotoxicity against human A431 cells; type: functional, cell-based
[62] = system: Chorioallantoic membrane; experiment: Antiangiogenic activity in Leghorn chicken egg chorioallantoic membrane assessed as inhibition of human VEGF-165/bFGF-induced blood vessels formation measured after 40 hrs by microscopic method; type: functional, tissue-based; details: Gallus gallus

COc1ccc2c(c1)CCCN2c1nc(C)nc2c(Cc3ccccc3)c[nH]c12
GI50 [1]: 226 nM | inhibition [2]: 43% | IC50 [3]: 250 nM | GI50 [4]: 222 nM | GI50 [5]: 111 nM | GI50 [6]: 345 nM | GI50 [7]: 266 nM | GI50 [8]: 922 nM | GI50 [9]: 406 nM | GI50 [10]: 463 nM | GI50 [11]: 379 nM | GI50 [12]: 189 nM | GI50 [13]: 136 nM | GI50 [14]: 320 nM | GI50 [15]: 362 nM | GI50 [16]: 337 nM | GI50 [17]: 316 nM | GI50 [18]: 232 nM | GI50 [19]: 318 nM | GI50 [20]: 368 nM | GI50 [21]: 366 nM | GI50 [22]: 366 nM | GI50 [23]: 370 nM | GI50 [24]: 723 nM | GI50 [25]: 192 nM | GI50 [26]: 260 nM | GI50 [27]: 549 nM | GI50 [28]: 182 nM | GI50 [29]: 316 nM | GI50 [30]: 521 nM | GI50 [31]: 330 nM | GI50 [32]: 252 nM | GI50 [33]: 341 nM | GI50 [34]: 368 nM | GI50 [35]: 325 nM | GI50 [36]: 108 nM | GI50 [37]: 659 nM | GI50 [38]: 440 nM | GI50 [39]: 285 nM | GI50 [40]: 468 nM | GI50 [41]: 543 nM | GI50 [42]: 487 nM | GI50 [43]: 265 nM | GI50 [44]: 423 nM | GI50 [45]: 934 nM | GI50 [46]: 197 nM | GI50 [47]: 830 nM | GI50 [48]: 341 nM | GI50 [49]: 212 nM | GI50 [50]: 618 nM | GI50 [51]: 123 nM | GI50 [52]: 390 nM | GI50 [53]: 383 nM | GI50 [54]: 248 nM | GI50 [55]: 641 nM | GI50 [56]: 582 nM | GI50 [57]: 755 nM | GI50 [58]: 128 nM | GI50 [59]: 153 nM

COc1ccc(N(C)c2nc(N)nc3c(Cc4ccccc4)c[nH]c23)cc1
IC50 [60]: > 20000 nM | IC50 [61]: 700 nM | IC50 [62]: 2300 nM
